mABHD4 FP: ABHD4 inhibitors, primary screen, biochemical, fluorescence polarization, mouse; (Lyso)-N-acylphosphatidylethanolamine lipase (Mus musculus), Q8VD66; purified mABHD4, FP-Rh probe fluorescence polarization; inhibition, % at 8.92 µM; hit rate 0.54% among 370,000; AID 720543, 2013;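 active = inhibition exceeding the mean over every tested compound plus 3 SD, cut at about 30% in these data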;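 note: 0% = plate median of compound wells and 100% = S159A mutant with DMSO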
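System: mouse ABHD4 enzyme, wild type / Medium: HEPES pH 7.0, NaCl, Pluronic buffer / Reagent: FP-Rh activity-based fluorescent probe / Control set: S159A mutant high control, sample median low control / Detection: fluorescence polarization with parallel and perpendicular emission, 525/598 nm / Schedule: 45 min + 60 min at 25 °C / Compound dosing: 8.92 µM, single dose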
pPAFAH inh: pPAFAH enzyme inhibitors, primary screen, biochemical, fluorescence polarization, human | inhibition, % at 3.39 µM | Platelet-activating factor acetylhydrolase (Homo sapiens), Q13093 | hit rate 1.5% among 330,000 | recombinant pPAFAH, FP-rhodamine probe fluorescence polarization;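 active = inhibition above the mean inhibition across the screen plus 3 SD, cut at about 25% in these data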;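 note: inhibitors block binding of the rhodamine activity-based probe so polarization drops; 0% = enzyme with DMSO and 100% = wells lacking pPAFAH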
Target sequence (Q13093 whole entry, looked up): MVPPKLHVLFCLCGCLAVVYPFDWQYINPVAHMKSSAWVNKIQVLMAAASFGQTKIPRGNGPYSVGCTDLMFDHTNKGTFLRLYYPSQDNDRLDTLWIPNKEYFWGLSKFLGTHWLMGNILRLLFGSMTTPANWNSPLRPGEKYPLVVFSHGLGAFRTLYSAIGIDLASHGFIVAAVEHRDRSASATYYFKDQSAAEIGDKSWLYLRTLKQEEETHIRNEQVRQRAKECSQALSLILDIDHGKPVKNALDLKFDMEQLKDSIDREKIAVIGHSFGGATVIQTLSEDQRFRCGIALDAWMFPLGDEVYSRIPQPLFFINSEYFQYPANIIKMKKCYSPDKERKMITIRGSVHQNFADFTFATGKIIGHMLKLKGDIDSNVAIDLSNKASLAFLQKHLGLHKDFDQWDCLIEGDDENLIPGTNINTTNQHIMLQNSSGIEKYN
PAFAH1B2 FP inh: PAFAH1B2 enzyme inhibitors, primary screen, biochemical, fluorescence polarization, human; hit rate 1.2% among 340,000; Platelet-activating factor acetylhydrolase IB subunit alpha2 (Homo sapiens), P68402; recombinant PAFAH1B2, FP-rhodamine activity probe; AID 492953, 2010; inhibition, % at 3.39 µM;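 active = inhibition above the mean of all tested compounds plus 3 SD, cut at about 24% in these data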;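 note: 0% = enzyme with DMSO and 100% = wells lacking PAFAH1B2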
HTRA1 inh: HTRA1 serine protease inhibitors, primary screen, biochemical, fluorescence polarization, HTS; Q92743; recombinant HTRA1, FP-rhodamine activity-based probe; inhibition, % at 5.96 µM; hit rate 0.5% among 340,000; in the data active = inhibition above about 36%;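 note: 0% = enzyme with DMSO and 100% = wells lacking enzyme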
PAFAH2 inh: PAFAH2 enzyme inhibitors, primary screen, biochemical, fluorescence polarization, human. recombinant PAFAH2, FP-rhodamine activity probe. inhibition, % at 3.39 µM. hit rate 0.99% among 340,000. AID 492956, 2010. Platelet-activating factor acetylhydrolase 2, cytoplasmic (Homo sapiens), Q99487;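 active = inhibition above the mean over all tested compounds plus 3 SD, cut at about 30% in these data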;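 note: inhibitors block probe labeling of enzyme so polarization drops; 0% = enzyme with DMSO and 100% = wells lacking PAFAH2 protein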
PAFAH1B3 inh: PAFAH1B3 enzyme inhibitors, primary screen, biochemical, fluorescence polarization, human | Platelet-activating factor acetylhydrolase IB subunit alpha1 (Homo sapiens), Q15102 | recombinant PAFAH1B3, FP-rhodamine probe | inhibition, % at 3.39 µM | hit rate 0.28% among 340,000 | AID 492972, 2010;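 active = inhibition above the screen-wide average of all tested compounds plus 3 SD, cut at about 25% in these data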;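 note: 0% = enzyme with DMSO only and 100% = wells lacking PAFAH1B3 protein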
Target sequence (Q15102 whole entry, looked up): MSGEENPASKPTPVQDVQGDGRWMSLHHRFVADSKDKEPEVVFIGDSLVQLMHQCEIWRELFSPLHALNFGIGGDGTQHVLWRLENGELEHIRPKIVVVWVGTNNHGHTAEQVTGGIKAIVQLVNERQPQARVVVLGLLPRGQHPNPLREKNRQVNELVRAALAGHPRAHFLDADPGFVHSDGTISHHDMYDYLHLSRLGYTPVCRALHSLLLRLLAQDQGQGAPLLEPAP
pPAFAH confirm: pPAFAH (PLA2G7) enzyme inhibitors, confirmation, biochemical, fluorescence polarization, human; shares compounds with pPAFAH inh; recombinant pPAFAH, FP-Rh probe fluorescence polarization; inhibition, % at 3.39 µM; hit rate 72% among 2,300; AID 463230, 2010;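 active = mean inhibition of the triplicate above the hit cutoff set for the earlier primary screen, cut at about 25% in these data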;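 note: 0% = enzyme with DMSO and 100% = wells lacking pPAFAH enzyme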
Starred values were filed as active, the others as inactive; . = no result given. Sampled rows, rich in hits. Any-hit rate of the full collection: about 2.8%.

SMILES	mABHD4 FP	pPAFAH inh	PAFAH1B2 FP inh	HTRA1 inh	PAFAH2 inh	PAFAH1B3 inh	pPAFAH confirm
CC(C)N1C(=O)/C(=C/C=C/c2ccco2)C(=O)N(Cc2ccco2)C1=O	-27	38*	3	-14	22	-1	1
CC(C)(C)OC(=O)NCCCCC(N)[P+](=O)O (stereo unspecified)	4	.	.	.	.	.	.
COc1ccc(N2C(=O)NC(=O)/C(=C\c3ccc([N+](=O)[O-])s3)C2=O)cc1	-71	38*	21	18	27	24	35*
O=C(C1CCN(c2nc3ccc(Br)cc3s2)CC1)N1CCC2(CC1)OCCO2	-3	36*	0	-1	1	2	26*
CCOc1ccc(N2C(=O)NC(=O)/C(=C\c3cc(OC)c(OC)cc3[N+](=O)[O-])C2=O)cc1	.	8	-2	6	-14	-7	.
O=C1NC(=O)N(Cc2ccco2)C(=O)/C1=C/c1ccc(-c2cccc([N+](=O)[O-])c2)o1	.	66*	4	4	37*	6	36*
O=c1[nH]cc(N(CCCl)CCCl)c(=O)[nH]1	-7	.	.	.	.	.	.
CCCCn1c(NC(=O)c2ccco2)c(C(=O)OCC)c2nc3ccccc3nc21	-16	2	25*	-7	17	54*	.
Oc1ccccc1/C=N/NP(=S)(c1ccccc1)c1ccccc1	-36	-2	-2	-31	-13	0	.
CS(=O)(=O)N1Cc2cc(Br)ccc2-n2nncc2C1	-2	.	.	.	.	.	.
COP(=O)(C(=O)Nc1ccccc1)C(CC(C)C)NC(=O)OCc1ccccc1 (stereo unspecified)	0	.	.	.	.	.	.
CC12CCC(=O)CC1CCC1C2C(=O)CC2(C)C1CCC2(C)O (stereo unspecified)	5	.	5	1	10	9	.
COc1ccccc1N1C(=O)NC(=O)/C(=C/c2ccc([N+](=O)[O-])s2)C1=O	-13	51*	.	.	.	.	42*
O=C1NC(=O)N(CCc2ccc(F)cc2)C(=O)/C1=C/c1ccco1	16	29*	7	31	-17	2	.
N#CCC[C@H]1CC[C@]2(CCCN(Cc3ccccn3)C2)O1	4	.	.	.	.	.	.
FCCN(CCF)c1cccc(Cl)c1	7	4	.	.	.	.	.
COc1ccc(N2C(=O)NC(=O)/C(=C/c3ccc([N+](=O)[O-])s3)C2=O)cc1	-64	44*	.	.	.	.	47*
Cc1ccc(/C=C2/C(=O)NC(=O)N(CCc3ccc(F)cc3)C2=O)o1	2	0	10	-12	7	2	.
Brc1csc(N2CCNCC2)n1	-5	.	.	.	.	.	.
COc1cccc(C2CCN(CC(=O)Nc3cc(Cl)ccc3OC)CC2O)c1 (stereo unspecified)	2	33*	4	0	-1	8	.
CC1CN2c3ccc([N+](=O)[O-])cc3CC3(C(=O)N(C)C(=O)N(C)C3=O)C2C(C)O1 (stereo unspecified)	0	0	1	-3	-2	4	.
Cc1ccc(N2Cc3ccccc3-n3nncc3C2)cc1	9	.	.	.	.	.	.
COC(=O)C1=C(c2ccc(OCc3ccccc3)cc2)C[C@@H]2CC[C@H]1N2C	4	.	.	-2	.	.	.
Nc1ccc(C2(c3ccc(N)cc3)CCCCC2)cc1	6	9	38*	14	2	5	.
O=c1[nH]c(=S)n(Cc2ccc(F)cc2)c(O)c1/C=N/N1CCCCC1	3	0	32*	-3	2	-7	.
SMILES	mABHD4 FP	pPAFAH inh	PAFAH1B2 FP inh	HTRA1 inh	PAFAH2 inh	PAFAH1B3 inh	pPAFAH confirm
COc1cc(C=C2C(=O)NC(=O)NC2=O)ccc1OCc1ccc([N+](=O)[O-])cc1	2	.	26*	-2	7	2	.
O=[N+]([O-])c1ccc(N2CCCC2)c2ccncc12	7	5	9	4	-1	9	.
CC1CCCN(c2ccc(C(=O)N3CCC4(CC3)OCCO4)cc2[N+](=O)[O-])C1 (stereo unspecified)	1	45*	2	7	-1	7	59*
CC(C)C[C@H]1C(=O)N2CCCC2[C@]2(O)O[C@](NC(=O)[C@@H]3C=C4c5cccc6[nH]cc(c56)CC4N(C)C3)(C(C)C)C(=O)N12 (stereo partly specified)	.	17	15	45*	-8	39*	.
O=C1CC[C@@]2(O)[C@H]3Cc4ccc(O)c5c4[C@@]2(CCN3CC2CC2)C1O5 (stereo partly specified)	1	.	.	.	.	.	.
C[C@@H]1CN([C@H](C)CO)C(=O)CCCn2cc(nn2)CO[C@H]1CN(C)C(=O)Oc1ccc2ccccc2c1	.	.	.	0	.	.	.
CC(C)[C@@]1(NC(=O)[C@@H]2C[C@@H]3c4cccc5[nH]cc(c45)C[C@H]3N(C)C2)O[C@@]2(O)[C@@H]3CCCN3C(=O)[C@H](Cc3ccccc3)N2C1=O	5	3	3	-2	-2	8	.
O=C(Cn1ncc2c3ccccc3n(Cc3cccc(Cl)c3)c2c1=O)N1CCC2(CC1)OCCO2	-28	40*	5	-19	19	14	37*
O=C(N/N=C/c1c(O)n(CCc2ccccc2)c(=O)[nH]c1=O)c1ccccc1O	39*	22	9	35	4	13	.
NP(=O)(OCCCCc1ccccc1)Oc1ccccc1Cl (stereo unspecified)	-8	70*	99*	3	31*	46*	74*
O=C1NC(=O)N(Cc2ccco2)C(=O)/C1=C\c1cccn1CCOc1ccc(Cl)cc1	-13	40*	35*	8	7	-3	3
ClC(Cl)=C(c1ccc(Cl)cc1)c1ccc(Cl)cc1	-1	6	25*	4	2	-1	.
COc1ccc(-n2c(/C=C/c3ccc(O)c(OC)c3)nc3ccccc3c2=O)cc1	1	13	-1	-8	-3	4	.
O=c1[nH]c(=S)n(C2CC2)c(O)c1C=NCC1CCCO1 (stereo unspecified)	-3	6	6	4	-1	3	.
O=c1[nH]c(=S)n(Cc2ccc(F)cc2)c(O)c1C=NCC1CCCO1 (stereo unspecified)	3	1	34*	-7	3	1	.
O=c1[nH]c(=S)n(Cc2ccc(F)cc2)c(O)c1C=NCc1cccnc1	14	6	28*	-10	0	-5	.
COc1ccc(Br)cc1CNCCc1ccc2c(c1)OCO2	7	-3	5	8	0	3	.
CC[C@H](C)/C=C(C)/C=C/C1=CC2=C(Cl)C(=O)[C@](C)(OC(C)=O)C(=O)C2=CO1	.	67*	10	70*	40*	7	87*
